The source made the active and inactive calls. No cut-off for these calls is given here.
Columns and labels:
Rattus norvegicus [1] = organism: Rattus norvegicus; assay: Selectivity ratio of Ki for DAT in rat striatum to Ki for NET in rat cerebral cortex; type: tissue-based
Outline: (§1)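 Ratio of Ki values from [3H]substrate uptake inhibition: [3H]dopamine for DAT in rat striatum, and [3H]serotonin for SERT or [3H]norepinephrine for NET in rat cerebral cortex. Each Ki came from an IC50 fitted over at least five triplicate concentrations, converted by Cheng-Prusoff.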

[2] = Inhibition of NET in rat cerebral cortex assessed as [3H]norepinephrine accumulation; type: tissue-based
Outline: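 Rat cerebral cortex tissue; uptake of [3H]norepinephrine via NET measured. At least five concentrations per compound, each in triplicate, spaced evenly around the IC50. IC50 obtained by nonlinear curve fitting, then converted to Ki by Cheng-Prusoff. Values are mean ± SEM of three to eight independent experiments.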

[3] = target: Sodium-dependent dopamine transporter (Rattus norvegicus, UniProt P23977); assay: Inhibition of DAT in rat striatum assessed as [3H]dopamine accumulation; type: tissue-based
Outline: (§2)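 Uptake of [3H]dopamine (DAT, rat striatum) or [3H]serotonin (SERT, rat cerebral cortex) was measured with at least five triplicate concentrations spaced around the IC50. IC50 came from nonlinear curve fitting and was converted to Ki by Cheng-Prusoff. Values are mean ± SEM of 3–8 independent experiments.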

Rattus norvegicus [4] = organism: Rattus norvegicus; assay: Selectivity ratio of Ki for SERT in rat cerebral cortex to Ki for NET in rat cerebral cortex; type: tissue-based; outline: as §1
[5] = target: Sodium-dependent serotonin transporter (Rattus norvegicus, UniProt P31652); assay: Inhibition of SERT in rat cerebral cortex assessed as [3H]serotonin accumulation; type: tissue-based; outline: as §2
Rattus norvegicus [6] = organism: Rattus norvegicus; assay: Selectivity ratio of Ki for DAT in rat striatum to Ki for SERT in rat cerebral cortex; type: tissue-based; outline: as §1
Rattus norvegicus [7] = assay: Antidepressant activity in […] Sprague-Dawley rat assessed as reduction of immobility time at 15 mg/kg, ip administered 30 mins before test by forced swimming test; type: functional, organism-based; parameters: dose 15 mg/kg
Outline: (§3)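 Male Sprague-Dawley rats (200–225 g), drug-naive and used once. Forced swim test: 15 min pretest swim in a water-filled glass cylinder (depth 22 cm, 24–25 °C). Drug or vehicle (10% β-hydroxypropyl cyclodextrin) was given i.p. 15 min after the pretest and again before the 5 min test swim 24 h later. Immobility was scored from video by a blinded rater.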

Rattus norvegicus [8] = assay: Antidepressant activity in […] Sprague-Dawley rat assessed as reduction of immobility time at 10 mg/kg, ip administered 1 hr before test by forced swimming test; type: functional, organism-based; parameters: dose 10 mg/kg; outline: as §3

Sodium-dependent dopamine transporter, sequence (P23977 whole entry): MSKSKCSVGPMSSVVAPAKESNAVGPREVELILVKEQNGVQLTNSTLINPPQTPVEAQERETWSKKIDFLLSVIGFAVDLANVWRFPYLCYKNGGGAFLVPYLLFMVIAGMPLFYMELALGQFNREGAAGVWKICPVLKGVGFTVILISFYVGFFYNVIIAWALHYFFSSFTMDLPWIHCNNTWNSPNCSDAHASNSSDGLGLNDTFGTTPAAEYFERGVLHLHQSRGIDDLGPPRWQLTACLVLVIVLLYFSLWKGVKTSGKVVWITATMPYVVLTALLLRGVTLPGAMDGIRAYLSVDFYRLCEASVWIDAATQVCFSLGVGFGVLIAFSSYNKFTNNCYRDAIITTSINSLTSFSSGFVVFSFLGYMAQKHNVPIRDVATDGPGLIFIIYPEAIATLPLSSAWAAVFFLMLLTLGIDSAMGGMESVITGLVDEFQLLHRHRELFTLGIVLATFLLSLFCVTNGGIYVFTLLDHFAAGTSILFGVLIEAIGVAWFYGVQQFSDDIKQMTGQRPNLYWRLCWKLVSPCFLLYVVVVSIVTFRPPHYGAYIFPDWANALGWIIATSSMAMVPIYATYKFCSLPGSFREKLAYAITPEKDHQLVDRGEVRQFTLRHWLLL
Sodium-dependent serotonin transporter, sequence (P31652 whole entry): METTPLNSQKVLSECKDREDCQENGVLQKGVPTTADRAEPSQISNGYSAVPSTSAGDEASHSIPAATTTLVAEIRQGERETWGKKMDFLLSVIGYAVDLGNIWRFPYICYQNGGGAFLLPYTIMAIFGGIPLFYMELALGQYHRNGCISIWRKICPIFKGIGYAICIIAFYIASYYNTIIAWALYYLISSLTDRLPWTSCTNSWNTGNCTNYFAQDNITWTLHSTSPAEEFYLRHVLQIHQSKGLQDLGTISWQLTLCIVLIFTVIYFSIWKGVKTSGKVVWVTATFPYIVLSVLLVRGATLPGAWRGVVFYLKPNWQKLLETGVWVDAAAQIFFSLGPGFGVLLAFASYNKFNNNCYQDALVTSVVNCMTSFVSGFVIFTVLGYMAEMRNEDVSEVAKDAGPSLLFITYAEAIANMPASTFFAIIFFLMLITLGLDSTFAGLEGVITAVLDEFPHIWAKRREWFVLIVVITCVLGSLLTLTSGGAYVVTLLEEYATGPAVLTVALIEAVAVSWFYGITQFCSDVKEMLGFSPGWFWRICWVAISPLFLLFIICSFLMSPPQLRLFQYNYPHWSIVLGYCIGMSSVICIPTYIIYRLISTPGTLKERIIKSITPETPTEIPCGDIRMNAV

SMILES | Ratio Ki (Rattus norvegicus [1]) | Ki [2] | Ki [3] | Ratio Ki (Rattus norvegicus [4]) | Ki [5] | Ratio Ki (Rattus norvegicus [6]) | Activity (Rattus norvegicus [7]) | Activity (Rattus norvegicus [8])
c1ccc(C(c2ccccc2)[C@@H]2CC[C@H](NCc3cccc4ccccc34)CO2)cc1 | 2.04 | 232 nM | 473 nM | 0.38 | 88.8 nM | 5.33 | – | –
c1ccc(C(c2ccccc2)[C@@H]2CC[C@H](NCc3cccs3)CO2)cc1 | 0.88 | 47.2 nM | 41.4 nM | 3.94 | 186 nM | 0.22 | – | –
c1ccc(C(c2ccccc2)[C@@H]2CC[C@H](NCc3ccccn3)CO2)cc1 | 0.41 | – | 209 nM | 0.96 | 483 nM | 0.43 | – | –
O[C@@H](CN[C@H]1CC[C@@H](C(c2ccccc2)c2ccccc2)OC1)c1ccc(F)cc1 | 0.13 | 546 nM | 71.8 nM | 2.09 | 1140 nM | 0.06 | – | –
c1ccc(C(c2ccccc2)[C@@H]2CC[C@H](NCc3ccncc3)CO2)cc1 | 0.06 | 462 nM | 28.3 nM | 1.92 | 889 nM | 0.03 | – | –
O[C@@H]1C[C@@H](C(c2ccccc2)c2ccccc2)OC[C@H]1NCc1ccc2[nH]ccc2c1 (single isomer, unassigned) | – | – | 85.2 nM | – | – | – | – | –
Oc1ccccc1CN[C@H]1CC[C@@H](C(c2ccccc2)c2ccccc2)OC1 | 1.25 | 160 nM | 200 nM | 2.75 | 440 nM | 0.45 | – | –
O[C@H](CN[C@H]1CC[C@@H](C(c2ccccc2)c2ccccc2)OC1)c1ccc(F)cc1 | 0.48 | 222 nM | 106 nM | 3.72 | 825 nM | 0.13 | – | –
O[C@@H](CN[C@H]1CC[C@@H](C(c2ccccc2)c2ccccc2)OC1)c1ccccc1 | 0.9 | 162 nM | 145 nM | 5.78 | 936 nM | 0.15 | – | –
COc1ccc(CN[C@H]2CC[C@@H](C(c3ccccc3)c3ccccc3)OC2)cc1 | – | 29.3 nM | 15.9 nM | – | – | – | – | –
Oc1ccc(CN[C@H]2CC[C@@H](C(c3ccccc3)c3ccccc3)OC2)cc1 | – | – | 42 nM | – | 29.1 nM | – | – | –
c1ccc(C(c2ccccc2)[C@@H]2CC[C@H](NCc3ccc[nH]3)CO2)cc1 | 1.09 | 39.6 nM | 43.2 nM | 3.56 | 141 nM | 0.31 | – | –
COc1cccc([C@@H](O)CN[C@H]2CC[C@@H](C(c3ccccc3)c3ccccc3)OC2)c1 | 0.29 | 429 nM | 125 nM | 2.55 | 1090 nM | 0.11 | – | –
COc1cccc([C@H](O)CN[C@H]2CC[C@@H](C(c3ccccc3)c3ccccc3)OC2)c1 | 0.46 | 299 nM | 137 nM | 2.16 | 646 nM | 0.21 | – | –
c1ccc(C(c2ccccc2)[C@@H]2CC[C@H](NCc3ccco3)CO2)cc1 | 1.84 | 59.8 nM | 110 nM | 1.92 | 115 nM | 0.96 | – | –
CN(C)CCCN1c2ccccc2CCc2ccccc21 | – | – | – | – | – | – | Active | –
c1ccc(C(c2ccccc2)[C@@H]2CC[C@H](NCc3cccnc3)CO2)cc1 | 0.41 | 353 nM | 145 nM | 0.43 | 152 nM | 0.95 | – | –
O[C@H](CN[C@H]1CC[C@@H](C(c2ccccc2)c2ccccc2)OC1)c1ccccc1 | 0.18 | 298 nM | 54 nM | 2.67 | 796 nM | 0.07 | – | –
Oc1cccc(CN[C@H]2CC[C@@H](C(c3ccccc3)c3ccccc3)OC2)c1 | 0.81 | 38.5 nM | 31.3 nM | 1.04 | 40.1 nM | 0.78 | – | Active

From ChEMBL document CHEMBL1772952 (J Med Chem, 2011)
